PubChem BioAssay AID588791 (Southern Research Specialized Biocontainment Screening …, 2011)
Activity calls are given as the source filed them.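 How the source made its calls: active means virus titer falling by more than one log, over tenfold fewer virus than untreated infected wells; inactive means the rest.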

System: HEp-2 cells, RSV plaque reduction, virus titer
Assay: RSV yield reduction in HEp-2 cells – cell-based, set 5, orthogonal assay for RSV inhibitor project, late-stage follow-up (AID 588791)
Conditions: stronger effect = lower value
In short: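 System: RSV Long-infected HEp-2 cells; times: compound exposure 48 h at 37 °C after infection; compound dosing: 0.5% DMSO final; also added: RSV Long strain at MOI 0.1, 2 h adsorption; measured by: plaque titration of harvested supernatants on fresh HEp-2, neutral red; buffer or medium: Avicel overlay, plaque stage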

SMILES	log virus titer change (at 10 µM)	log virus titer change (titer change, at 2.5 µM)	log virus titer change (titer change, at 5 µM)
CC(C)c1ccc(Cn2c(=O)n(Cc3ccc(C(=O)NCC4COC4)cc3)c(=O)c3cccnc32)cc1	-2.72	0.155	-0.572
CC(C)(C)c1ccc(Cn2c(=O)n(Cc3ccc(C(=O)NCC4COC4)cc3)c(=O)c3ccccc32)cc1	-3.4	0.138	-1.13
CC(C)c1ccc(Cn2c(=O)n(Cc3ccc(C(=O)NCC4COC4)cc3)c(=O)c3ccccc32)cc1	-5.75	-3.06	-5.75
CC(C)c1ccc(Cn2c(=O)n(Cc3ccc(C(=O)NCC4COC4)cc3)c(=O)c3ncccc32)cc1	0.144 (inactive)	0.21	0.267
